Measurements published in ChEMBL document CHEMBL1799933, “Discovery of a selective allosteric M1 receptor modulator with suitable development properties based on a quinolizidinone carboxylic acid scaffold” (J Med Chem, 2011).
The source made the active and inactive calls. No cut-off for these calls is given here.

Experiments:
[1] = Passive permeability of the compound at 5 uM; type: ADME; settings: not told
[2] = system: Mus musculus; experiment: Antiamnesic activity against scopolamine-induced dementia in ip dosed B6SJL mouse assessed as increase in freezing behavior after 24 hrs; type: functional, organism-based
Summary of the method: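 Male B6SJL mice, 10 weeks old and naive (n = 12–16/group), were given compound IP in 5% beta-cyclodextrin and/or scopolamine 0.3 mg/kg in 0.9% saline 30 min before training. Training was 2 tone (3 kHz, 85 dB, 30 s)–footshock (0.5 mA, 1 s) pairings 2 min apart. Freezing in the same chamber was video-scored 24 h later.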

[3] = Metabolic stability in human NADPH-fortified hepatic microsomes assessed as oxidative metabolism; type: ADME, Liver
Summary of the method: (§1)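 Compound incubated with NADPH-fortified hepatic microsomes from rat, dog, monkey or human. Oxidative metabolism monitored.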

[4] = Half life in rat at 3 mg/kg, po and 1 mg/kg, iv; type: ADME, organism-based; settings: in vivo
Summary of the method: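 Rats (n = 2) dosed orally at 3 mg/kg and IV at 1 mg/kg. Interanimal variability under 20% for all values.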

[5] = biological target: T1, Muscarinic acetylcholine receptor M4 (Homo sapiens) (UniProt P08173); experiment: Agonist activity at human muscarinic M4 receptor expressed in CHONFAT cells assessed as increase in acetylcholine-induced calcium mobilization at 10 uM preincubated for 4 mins measured after 1 hr by FLIPR assay; type: functional, cell-based
T1 sequence (whole entry): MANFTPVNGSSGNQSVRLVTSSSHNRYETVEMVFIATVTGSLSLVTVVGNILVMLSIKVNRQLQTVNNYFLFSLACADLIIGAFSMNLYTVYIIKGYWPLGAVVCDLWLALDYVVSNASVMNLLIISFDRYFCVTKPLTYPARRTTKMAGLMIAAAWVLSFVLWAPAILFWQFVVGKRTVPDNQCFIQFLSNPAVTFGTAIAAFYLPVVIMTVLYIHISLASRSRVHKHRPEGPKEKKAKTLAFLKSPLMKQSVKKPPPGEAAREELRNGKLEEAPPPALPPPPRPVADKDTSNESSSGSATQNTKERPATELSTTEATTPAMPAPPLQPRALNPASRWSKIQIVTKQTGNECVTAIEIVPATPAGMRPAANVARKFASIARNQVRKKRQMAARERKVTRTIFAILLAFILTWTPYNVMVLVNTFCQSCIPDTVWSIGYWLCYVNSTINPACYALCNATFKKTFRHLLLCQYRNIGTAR
Summary of the method: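 CHO-NFAT cells expressing the named muscarinic receptor (human M1–M4; rhesus, dog or rat M1 in CHO-K1) were plated at 25,000 cells/well and grown overnight at 37 °C, 6% CO2. Cells were loaded with 1 μM Fluo-4AM for 1 h, washed, and preincubated 4 min with serially diluted compound (final DMSO 0.67%). They were then stimulated 4 min with an EC20 of ACh, and Ca2+ flux was read by FLIPR384.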

[6] = Metabolic stability in monkey NADPH-fortified hepatic microsomes assessed as oxidative metabolism; type: ADME, Macaca mulatta, Liver; settings: rhesus monkey; summary of the method: as §1

N#CC1(c2ccccn2)CCN(Cc2cc(C(=O)O)c(=O)n3ccccc23)CC1 [MSD-M1PAM]
Papp at 5 µM [1]: 18 ×10⁻⁶ cm/s | Activity [2]: Dose-dependent effect | Stability [3]: Stable | half-life [4]: 1.7 h | Activity [5]: inactive | Stability [6]: Stable
